Two compounds from ChEMBL document CHEMBL4834403, “Design and Synthesis of Novel Epigenetic Inhibitors Targeting Histone Deacetylases, DNA Methyltransferase 1, and Lysine Methyltransferase G9a with In Vivo Efficacy in Multiple Myeloma” (J Med Chem, 2021) can be followed below.

In data set [1] the target is T1, Histone-lysine N-methyltransferase EHMT2 (Homo sapiens, UniProt Q96KQ7).
T1 sequence (Q96KQ7 whole entry): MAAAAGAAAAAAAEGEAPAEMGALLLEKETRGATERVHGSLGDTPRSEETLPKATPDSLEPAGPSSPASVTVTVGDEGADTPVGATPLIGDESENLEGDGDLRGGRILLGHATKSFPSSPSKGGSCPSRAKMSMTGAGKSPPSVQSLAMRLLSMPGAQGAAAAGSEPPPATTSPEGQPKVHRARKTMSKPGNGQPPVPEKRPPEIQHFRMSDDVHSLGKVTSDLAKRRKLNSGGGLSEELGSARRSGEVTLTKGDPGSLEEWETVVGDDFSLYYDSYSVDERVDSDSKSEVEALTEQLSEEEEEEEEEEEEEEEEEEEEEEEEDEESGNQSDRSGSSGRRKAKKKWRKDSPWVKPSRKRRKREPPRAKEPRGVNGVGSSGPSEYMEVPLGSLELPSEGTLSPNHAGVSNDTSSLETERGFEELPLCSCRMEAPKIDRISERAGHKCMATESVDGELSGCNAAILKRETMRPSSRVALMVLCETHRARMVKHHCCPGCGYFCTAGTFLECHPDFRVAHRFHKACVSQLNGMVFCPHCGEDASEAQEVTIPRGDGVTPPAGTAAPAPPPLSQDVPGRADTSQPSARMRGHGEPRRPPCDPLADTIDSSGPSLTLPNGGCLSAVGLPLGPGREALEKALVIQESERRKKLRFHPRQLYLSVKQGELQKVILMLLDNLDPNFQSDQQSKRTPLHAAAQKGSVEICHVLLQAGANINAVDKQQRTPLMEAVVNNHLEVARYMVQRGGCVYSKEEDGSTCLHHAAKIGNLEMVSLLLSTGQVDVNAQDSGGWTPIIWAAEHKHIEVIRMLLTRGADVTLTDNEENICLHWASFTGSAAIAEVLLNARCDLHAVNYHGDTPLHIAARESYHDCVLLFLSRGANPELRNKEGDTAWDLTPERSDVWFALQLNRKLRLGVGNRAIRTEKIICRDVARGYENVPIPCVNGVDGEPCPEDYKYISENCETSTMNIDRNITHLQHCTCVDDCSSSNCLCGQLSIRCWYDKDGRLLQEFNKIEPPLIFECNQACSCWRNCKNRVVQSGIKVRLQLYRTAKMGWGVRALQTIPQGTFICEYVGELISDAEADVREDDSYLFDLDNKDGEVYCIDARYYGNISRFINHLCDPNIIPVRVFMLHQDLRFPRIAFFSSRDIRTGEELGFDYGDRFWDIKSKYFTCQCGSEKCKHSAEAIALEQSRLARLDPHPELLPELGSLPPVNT
Description: Inhibition of human G9a enzyme using histone monomethyl-H3K9 peptide as substrate incubated for 1 hr in presence of SAM by TR-FRET assay. (In general: Time-resolved FRET reads energy transfer from a long-lived donor to a nearby acceptor.)

For data set [2], the system named is MM1.S. Description: Antiproliferative activity against human MM1.S cells assessed as inhibition of cell proliferation measured up to 72 hrs by CellTiter96 Aqueous one reagent based assay. Format: functional.
Data set [3] in a line: Kinetic solubility of the compound. Format: physicochemical. The following applies: read-out: Kinetic_solubility.
Data set [4] in a line: Permeability of the compound in PBS/EtOH buffer (70:30) incubated for 18 hrs by UV plate reader based PAMPA assay. Format: ADME. The following applies: read-out: permeability. For orientation: PAMPA measures passive passage across an artificial lipid membrane.
The next data set concerns NCI-H929. Nature of the data set: Antiproliferative activity against human NCI-H929 cells assessed as inhibition of cell proliferation measured up to 72 hrs by CellTiter96 Aqueous one reagent based assay. Format: functional. The following applies: NCI-H929, 72 h, time hrs <=72.
In another data set the target is CYP2D6 (Homo sapiens, UniProt P10635). Description: Inhibition of CYP2D6 in human liver microsomes at 10 uM incubated for 10 mins in presence of NADPH by LC-MS/MS analysis relative to control. The data set is classed as ADME. In general terms: Liver microsomes are vesicles of endoplasmic reticulum, rich in cytochrome P450 enzymes.
The next data set concerns JJN-3. Description: Antiproliferative activity against human JJN-3 cells assessed as inhibition of cell proliferation measured up to 72 hrs by CellTiter96 Aqueous one reagent based assay. The data set is classed as functional. The following applies: JJN-3, 72 h, time hrs <=72.
The target of data set [5] is Histone deacetylase 3/Nuclear receptor corepressor 2 (HDAC3/NCoR2) (Homo sapiens, UniProt O15379). Description: Inhibition of full length human C-terminal His-tagged HDAC3/human N-terminal GST-agged NCOR2 using fluorogenic acetylated peptide as substrate incubated for 30 mins by fluorescence plate reader assay. The data set is classed as protein-complex assay.
The next data set addresses CYP2C19 (Homo sapiens, UniProt P33261). Description: Inhibition of CYP2C19 in human liver microsomes at 10 uM incubated for 10 mins in presence of NADPH by LC-MS/MS analysis relative to control. Format: ADME.
The next data set deals with THLE-2. Nature of the data set: Cytotoxicity against human THLE-2 cells assessed as decrease in cell viability measured after 72 hrs by Vialight-plus cell proliferation assay. Format: cell-based. To be noted: thle-2, 72 h. The gist of the method: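 Human THLE-2 cells exposed to compound for 72 h. Cytotoxicity reported as LC50 and pLC50, averaged from at least two independent experiments on different days.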

The nature of data set [6]: Antiproliferative activity against human KMS-28BM cells assessed as inhibition of cell proliferation measured up to 72 hrs by CellTiter96 Aqueous one reagent based assay. The data set is classed as functional. To be noted: time hrs <=72.
The test system of data set [7] is MM1.S. Nature of the data set: Induction of DNA hypomethylation in human MM1.S cells assessed as CPG hypomethylation at position 5 at 10 nM measured after 5 days relative to control. Format: cell-based. The following applies: time 5.0 day. The gist of the method: (§1)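 MM1.S cells dosed every day for 5 days at 2 μM or 10 nM. DNA methylation at CpGs of the POU4F2 promoter read by pyrosequencing; run in duplicate.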

A further data set concerns the target CYP2C9 (Homo sapiens, UniProt P11712). Description: Inhibition of CYP2C9 in human liver microsomes at 10 uM incubated for 10 mins in presence of NADPH by LC-MS/MS analysis relative to control. The data set is classed as ADME.
A short description of data set [8]: AUC (0 to 24 hrs) in BALB/c RAG2-/- gammaC-/- mouse at 10 mg/kg, ip measured up to 24 hrs by UPLC-triple quadrupole MS analysis. The data set is classed as ADME, organism-based. The arrangement: route intraperitoneal, dose 10 mg/kg, time <=24. To be noted: in vivo.
In a further data set the target is Histone deacetylase 1 (Homo sapiens, UniProt Q13547). Description: Inhibition of full length human C-terminal His-tagged/C-terminal Flag-tagged HDAC1 using fluorogenic acetylated peptide as substrate incubated for 30 mins by fluorescence plate reader assay.
The subject of data set [9] is MM1.S. Nature of the data set: Induction of DNA hypomethylation in human MM1.S cells assessed as CPG hypomethylation at position 4 at 10 nM measured after 5 days relative to control. Format: cell-based. The following applies: time 5.0 day. The essentials: as §1
Data set [10] is described as follows: Apparent oral clearance in BALB/c RAG2-/- gammaC-/- mouse at 10 mg/kg, ip using 80% saline 10% Tween20 and 10% DMSO formulation measured up to 24 hrs by UPLC-triple quadrupole MS analysis. The data set is classed as ADME, organism-based. To be noted: in vivo.
Data set [11] has as its target DNA (cytosine-5)-methyltransferase 1 (Homo sapiens, UniProt P26358). Nature of the data set: Inhibition of human DNMT1 enzyme using polydeoxy-inosine polydeoxy-cytosine DNA as substrate incubated for 15 mins in presence of SAM by TR-FRET assay.
Data set [12] can be described thus: Toxicity in mouse assessed as mouse death at 5 mg/kg, ip after 15 mins. Format: organism-based. To be noted: in vivo, 0.25 h. The gist of the method: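 Observation made during a preliminary pharmacokinetic study with i.p. dosing, n = 5 mice per dose level, with blood extraction after administration.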
Where [13] appears, read: time hrs <=72, read-out: pGI50 (converted).

Some results are limits rather than exact numbers.

Sequence of Histone deacetylase 3/Nuclear receptor corepressor 2 (HDAC3/NCoR2) (O15379 whole entry): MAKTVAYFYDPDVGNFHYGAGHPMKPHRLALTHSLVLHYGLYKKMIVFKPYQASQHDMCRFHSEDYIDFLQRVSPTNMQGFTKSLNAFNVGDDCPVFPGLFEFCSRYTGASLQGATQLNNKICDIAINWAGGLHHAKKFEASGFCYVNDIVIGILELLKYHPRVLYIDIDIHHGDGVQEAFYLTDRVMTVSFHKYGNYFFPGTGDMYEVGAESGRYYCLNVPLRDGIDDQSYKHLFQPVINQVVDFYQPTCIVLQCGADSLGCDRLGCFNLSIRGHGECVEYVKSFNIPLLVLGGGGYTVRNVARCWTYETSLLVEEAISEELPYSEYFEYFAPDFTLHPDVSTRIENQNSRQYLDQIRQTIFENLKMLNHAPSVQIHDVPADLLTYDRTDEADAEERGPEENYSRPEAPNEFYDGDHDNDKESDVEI
Sequence of Histone deacetylase 3/Nuclear receptor corepressor 2 (HDAC3/NCoR2) (Q9Y618 whole entry, further chain): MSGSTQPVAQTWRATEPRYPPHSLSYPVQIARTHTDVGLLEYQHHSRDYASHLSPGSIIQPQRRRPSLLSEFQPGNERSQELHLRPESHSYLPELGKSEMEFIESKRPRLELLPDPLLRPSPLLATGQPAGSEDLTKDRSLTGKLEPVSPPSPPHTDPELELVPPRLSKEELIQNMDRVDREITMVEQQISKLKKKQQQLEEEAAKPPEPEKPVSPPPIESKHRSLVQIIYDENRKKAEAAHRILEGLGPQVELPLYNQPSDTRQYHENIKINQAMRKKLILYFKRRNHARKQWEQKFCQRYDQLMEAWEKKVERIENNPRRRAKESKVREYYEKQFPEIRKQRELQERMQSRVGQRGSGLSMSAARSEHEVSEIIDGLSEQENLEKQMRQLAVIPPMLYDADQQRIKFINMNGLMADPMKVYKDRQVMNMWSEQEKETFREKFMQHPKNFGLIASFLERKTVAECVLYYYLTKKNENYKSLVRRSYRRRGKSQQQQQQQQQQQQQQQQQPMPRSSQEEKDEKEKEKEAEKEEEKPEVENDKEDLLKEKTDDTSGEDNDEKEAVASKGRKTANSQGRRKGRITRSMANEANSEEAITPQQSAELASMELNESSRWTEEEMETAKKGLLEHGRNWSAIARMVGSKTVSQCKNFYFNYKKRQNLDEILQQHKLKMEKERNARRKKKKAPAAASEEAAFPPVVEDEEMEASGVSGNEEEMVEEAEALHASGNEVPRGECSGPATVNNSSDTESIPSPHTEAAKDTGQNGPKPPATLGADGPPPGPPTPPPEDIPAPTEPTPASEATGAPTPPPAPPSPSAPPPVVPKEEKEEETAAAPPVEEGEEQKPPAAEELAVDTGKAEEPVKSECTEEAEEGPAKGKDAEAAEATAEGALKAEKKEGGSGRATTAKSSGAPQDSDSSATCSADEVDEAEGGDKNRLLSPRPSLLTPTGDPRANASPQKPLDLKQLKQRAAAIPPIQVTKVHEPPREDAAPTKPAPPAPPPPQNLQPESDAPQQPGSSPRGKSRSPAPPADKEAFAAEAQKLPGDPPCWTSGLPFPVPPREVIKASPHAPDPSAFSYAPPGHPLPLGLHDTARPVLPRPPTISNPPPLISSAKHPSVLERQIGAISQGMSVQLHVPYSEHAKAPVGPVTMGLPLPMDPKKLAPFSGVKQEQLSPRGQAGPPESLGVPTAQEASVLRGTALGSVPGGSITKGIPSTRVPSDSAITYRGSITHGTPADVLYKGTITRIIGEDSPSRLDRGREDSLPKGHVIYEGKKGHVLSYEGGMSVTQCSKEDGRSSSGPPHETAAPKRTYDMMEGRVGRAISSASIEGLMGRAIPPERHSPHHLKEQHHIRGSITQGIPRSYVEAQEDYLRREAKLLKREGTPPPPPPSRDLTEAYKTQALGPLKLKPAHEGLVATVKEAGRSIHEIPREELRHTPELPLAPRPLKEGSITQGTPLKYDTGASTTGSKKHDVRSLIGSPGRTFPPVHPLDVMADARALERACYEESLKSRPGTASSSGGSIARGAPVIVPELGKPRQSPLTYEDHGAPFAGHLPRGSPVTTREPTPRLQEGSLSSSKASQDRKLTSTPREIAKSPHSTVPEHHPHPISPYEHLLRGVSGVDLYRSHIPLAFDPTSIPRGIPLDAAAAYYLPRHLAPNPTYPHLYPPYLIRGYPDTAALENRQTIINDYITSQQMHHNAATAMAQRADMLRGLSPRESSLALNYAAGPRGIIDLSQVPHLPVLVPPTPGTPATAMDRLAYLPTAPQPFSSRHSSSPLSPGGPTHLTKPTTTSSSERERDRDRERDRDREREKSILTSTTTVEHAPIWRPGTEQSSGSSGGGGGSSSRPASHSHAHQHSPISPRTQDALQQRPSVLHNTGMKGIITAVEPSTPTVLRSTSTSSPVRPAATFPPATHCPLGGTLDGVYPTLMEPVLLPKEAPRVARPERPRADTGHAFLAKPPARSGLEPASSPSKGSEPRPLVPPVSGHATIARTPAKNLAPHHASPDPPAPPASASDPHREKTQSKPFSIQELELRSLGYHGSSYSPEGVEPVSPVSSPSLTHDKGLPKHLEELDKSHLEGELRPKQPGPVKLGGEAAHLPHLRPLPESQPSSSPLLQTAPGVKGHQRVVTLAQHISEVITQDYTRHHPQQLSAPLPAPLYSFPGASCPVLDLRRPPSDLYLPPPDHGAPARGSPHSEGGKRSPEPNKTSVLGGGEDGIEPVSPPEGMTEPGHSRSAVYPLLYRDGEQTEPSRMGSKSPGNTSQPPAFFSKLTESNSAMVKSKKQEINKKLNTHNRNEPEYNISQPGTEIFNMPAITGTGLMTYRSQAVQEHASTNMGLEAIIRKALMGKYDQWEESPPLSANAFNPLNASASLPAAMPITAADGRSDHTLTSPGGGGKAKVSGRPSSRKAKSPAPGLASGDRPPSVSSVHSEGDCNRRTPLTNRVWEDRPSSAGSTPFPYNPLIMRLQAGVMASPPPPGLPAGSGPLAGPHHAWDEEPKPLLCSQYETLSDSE
Sequence of Histone deacetylase 1 (Q13547 whole entry): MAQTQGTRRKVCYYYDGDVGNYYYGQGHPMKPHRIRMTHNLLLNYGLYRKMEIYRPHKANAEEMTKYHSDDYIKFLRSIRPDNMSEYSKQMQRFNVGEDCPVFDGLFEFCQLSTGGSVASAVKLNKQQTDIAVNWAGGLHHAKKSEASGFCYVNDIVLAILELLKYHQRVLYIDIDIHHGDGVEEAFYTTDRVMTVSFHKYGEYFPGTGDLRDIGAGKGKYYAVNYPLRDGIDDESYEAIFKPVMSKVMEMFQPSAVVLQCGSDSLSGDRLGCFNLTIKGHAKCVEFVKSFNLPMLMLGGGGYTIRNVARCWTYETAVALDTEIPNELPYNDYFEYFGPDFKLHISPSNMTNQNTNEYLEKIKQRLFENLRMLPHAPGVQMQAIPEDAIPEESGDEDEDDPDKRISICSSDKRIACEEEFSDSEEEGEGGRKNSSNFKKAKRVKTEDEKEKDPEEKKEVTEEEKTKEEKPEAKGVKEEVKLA
Sequence of CYP2D6 (P10635 whole entry): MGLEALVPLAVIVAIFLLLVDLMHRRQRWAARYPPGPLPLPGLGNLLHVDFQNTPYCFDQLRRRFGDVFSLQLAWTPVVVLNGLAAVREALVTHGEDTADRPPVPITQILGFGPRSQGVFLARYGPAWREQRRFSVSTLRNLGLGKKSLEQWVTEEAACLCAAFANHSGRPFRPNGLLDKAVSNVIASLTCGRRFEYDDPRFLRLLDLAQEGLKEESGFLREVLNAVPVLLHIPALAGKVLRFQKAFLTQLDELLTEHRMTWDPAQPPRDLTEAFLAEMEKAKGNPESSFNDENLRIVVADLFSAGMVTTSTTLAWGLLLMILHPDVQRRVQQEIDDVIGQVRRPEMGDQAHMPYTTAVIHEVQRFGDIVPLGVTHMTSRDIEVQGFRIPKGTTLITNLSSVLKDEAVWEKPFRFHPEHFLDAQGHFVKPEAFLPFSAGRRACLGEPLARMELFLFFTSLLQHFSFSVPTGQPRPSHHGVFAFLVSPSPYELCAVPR
Sequence of CYP2C19 (P33261 whole entry): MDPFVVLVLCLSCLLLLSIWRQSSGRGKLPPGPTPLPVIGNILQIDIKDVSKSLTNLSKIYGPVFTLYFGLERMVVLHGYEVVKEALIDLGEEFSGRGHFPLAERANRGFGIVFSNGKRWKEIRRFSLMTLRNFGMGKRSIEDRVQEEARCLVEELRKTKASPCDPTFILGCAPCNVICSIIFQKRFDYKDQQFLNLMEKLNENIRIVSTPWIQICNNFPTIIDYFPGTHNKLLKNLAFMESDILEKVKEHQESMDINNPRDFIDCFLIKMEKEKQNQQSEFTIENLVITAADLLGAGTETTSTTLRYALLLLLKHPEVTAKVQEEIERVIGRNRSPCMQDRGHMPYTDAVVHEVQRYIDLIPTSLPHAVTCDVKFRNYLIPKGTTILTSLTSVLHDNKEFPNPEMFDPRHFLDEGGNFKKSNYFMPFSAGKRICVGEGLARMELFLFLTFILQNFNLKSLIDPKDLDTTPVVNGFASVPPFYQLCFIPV
Sequence of CYP2C9 (P11712 whole entry): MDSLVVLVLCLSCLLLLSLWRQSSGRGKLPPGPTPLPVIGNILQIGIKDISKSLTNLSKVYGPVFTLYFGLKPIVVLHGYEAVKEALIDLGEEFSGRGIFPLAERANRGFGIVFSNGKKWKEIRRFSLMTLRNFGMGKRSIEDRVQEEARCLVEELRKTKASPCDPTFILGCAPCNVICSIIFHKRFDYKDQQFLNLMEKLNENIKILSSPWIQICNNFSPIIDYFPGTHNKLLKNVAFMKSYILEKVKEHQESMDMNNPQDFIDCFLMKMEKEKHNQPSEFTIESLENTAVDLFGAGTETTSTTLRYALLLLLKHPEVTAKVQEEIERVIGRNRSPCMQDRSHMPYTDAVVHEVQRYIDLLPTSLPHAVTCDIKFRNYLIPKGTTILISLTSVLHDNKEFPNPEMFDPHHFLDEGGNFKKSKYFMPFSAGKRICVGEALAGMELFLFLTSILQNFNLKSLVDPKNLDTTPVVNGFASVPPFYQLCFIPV

With `COc1cc2nc(-c3ccc(C)o3)cc(NCC3CCN(c4ncc(C(=O)NO)cn4)CC3)c2cc1OC`, the IC50 (as a rule, the concentration at which inhibition is half-maximal) in data set [1] was above 10000 nM; in [5] it was 18 nM; against Histone deacetylase 1, 7 nM. The GI50 in the data set with MM1.S [2] (time hrs <=72, read-out: GI50) was 32 nM; in the data set on MM1.S [2] (setting [13]), 31.6 nM; with NCI-H929, 103 nM; in the data set on JJN-3, 482 nM; in data set [6], 547 nM. Moreover, in data set [3], the solubility kinetic is below 0.987 µg/mL. Moreover, the Papp at 18 h in [4] was determined as 0.504 ×10⁻⁶ cm/s. The inhibition (commonly the share of the control response that was lost under treatment) at 10 min, 10 µM at CYP2D6 came to 10.8%; at CYP2C19, 5.6%; at CYP2C9, 0%. The LC50 (commonly the concentration that kills 50% of the test population) with THLE-2 was found to be 794 nM. Besides, the pLC50 in the data set on THLE-2 was 6.1. Also, the Activity in the data set on MM1.S [7] and in the data set on MM1.S [9] was 10% each time. Besides, in data set [8], the AUC(0-t) (usually the area under the concentration-time curve up to a stated or last time point) was 0.591 µM·h. Moreover, in data set [10], the CL/F (as a rule, the apparent clearance, not corrected for the fraction that reaches the circulation) is 8.83 mL/min.

With `COc1cc2c(NCC3CCN(c4ncc(C(=O)NO)cn4)CC3)cc(-c3ccc(C)o3)nc2cc1OCCCN1CCCC1`, the IC50 was 269 nM in data set [1], 1160 nM in [11], 5 nM in data set [5] and 3 nM at Histone deacetylase 1. The GI50 in the data set with MM1.S [2] (time hrs <=72, read-out: GI50) was 2080 nM; in the data set with MM1.S [2] (setting [13]), 2090 nM; with NCI-H929 it was 981 nM; with JJN-3, 6040 nM; in [6], 1300 nM. Also, the Activity result in [12] was “Toxic”. In the data set on THLE-2, the LC50 is 10900 nM. Besides, the pLC50 in the data set with THLE-2 is given as 4.96.
